The target of data set [1] is T1, Proteasome subunit beta type-8 (Homo sapiens, UniProt P28062).
T1 sequence (P28062 whole entry): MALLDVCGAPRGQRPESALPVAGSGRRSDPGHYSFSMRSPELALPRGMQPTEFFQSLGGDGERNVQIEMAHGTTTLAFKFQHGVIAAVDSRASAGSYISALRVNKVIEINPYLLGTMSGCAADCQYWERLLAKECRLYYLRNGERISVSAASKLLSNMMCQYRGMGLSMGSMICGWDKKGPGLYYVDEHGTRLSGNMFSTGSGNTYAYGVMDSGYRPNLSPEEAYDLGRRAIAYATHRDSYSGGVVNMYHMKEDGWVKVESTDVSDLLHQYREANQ
Put plainly: Inhibition of human immunoproteasome beta 5i subunit using Suc-LLVY-AMC as substrate preincubated for 30 mins followed by substrate addition and measured for 120 mins by fluorescence based assay.

The target of data set [2] is T2, Proteasome subunit beta type-10 (Homo sapiens) (UniProt P40306).
T2 sequence (whole entry): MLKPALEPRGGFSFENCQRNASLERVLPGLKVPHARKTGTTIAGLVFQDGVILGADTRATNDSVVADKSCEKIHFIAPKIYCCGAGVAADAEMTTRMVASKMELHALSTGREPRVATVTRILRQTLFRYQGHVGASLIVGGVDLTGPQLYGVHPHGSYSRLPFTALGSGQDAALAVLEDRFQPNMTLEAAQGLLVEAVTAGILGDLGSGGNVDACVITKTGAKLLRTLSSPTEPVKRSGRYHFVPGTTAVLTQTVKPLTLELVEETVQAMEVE
Put plainly: Inhibition of human immunoproteasome beta 2i subunit at 10 uM using Boc-LRR-AMC as substrate preincubated for 30 mins followed by substrate addition measured for 120 mins by fluorescence based assay. In short, it runs like this:
(§1)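 Purified human immunoproteasome or constitutive proteasome subunit activities measured with fluorogenic substrates in presence of 10 μM compound; reported as residual activity.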

The target of data set [3] is T3, Proteasome subunit beta type-9 (Homo sapiens) (UniProt P28065).
T3 sequence (whole entry): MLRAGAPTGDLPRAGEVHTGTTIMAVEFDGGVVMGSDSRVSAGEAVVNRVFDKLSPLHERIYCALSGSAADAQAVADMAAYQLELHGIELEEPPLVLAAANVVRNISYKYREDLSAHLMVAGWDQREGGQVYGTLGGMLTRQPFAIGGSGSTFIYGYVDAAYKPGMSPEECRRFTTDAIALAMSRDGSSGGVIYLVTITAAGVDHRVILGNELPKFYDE
As to the kind of experiment: Inhibition of human immunoproteasome beta 1i subunit at 10 uM using Ac-PAL-AMC as substrate preincubated for 30 mins followed by substrate addition measured for 120 mins by fluorescence based assay. In short, it runs like this:
as §1

Data set [4] deals with T4, Proteasome Macropain subunit MB1 (Homo sapiens, UniProt P28074).
T4 sequence (P28074 whole entry): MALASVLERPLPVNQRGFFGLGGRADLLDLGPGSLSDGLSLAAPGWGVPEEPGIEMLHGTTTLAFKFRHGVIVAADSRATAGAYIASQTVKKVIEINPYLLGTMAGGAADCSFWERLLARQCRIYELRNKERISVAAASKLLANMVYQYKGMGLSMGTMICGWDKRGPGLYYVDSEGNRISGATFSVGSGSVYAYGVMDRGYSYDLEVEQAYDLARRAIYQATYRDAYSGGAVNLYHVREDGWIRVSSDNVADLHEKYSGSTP
As to the kind of experiment: Inhibition of human constitutive proteasome beta 5 subunit at 10 uM using Suc-LLVY-AMC as substrate preincubated for 30 mins followed by substrate addition measured for 120 mins by fluorescence based assay. Conditions: 2 h. In short, it runs like this: as §1

In data set [5] the target is T1, Proteasome subunit beta type-8. Put plainly: Inhibition of 20S immunoproteasome beta 5 chymotrypsin-like activity in human THP-1 cell lysates using Suc-LLVY-AMC as substrate preincubated for 30 mins followed by substrate addition and measured for 90 mins by fluorescence based assay. Format: subcellular, Lysate. In short, it runs like this: (§2)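 Compounds incubated with cell lysates (HeLa: predominantly constitutive proteasome; THP-1: high immunoproteasome) and beta5 activity read with fluorogenic Suc-LLVY-AMC; IC50 determined.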

For data set [6], the target named is T5, Proteasome subunit beta type-8 (Homo sapiens) (UniProt P28062).
T5 sequence (whole entry): T1 sequence (P28062 whole entry)
As to the kind of experiment: Inhibition of 26S immunoproteasome beta 5 chymotrypsin-like activity in human THP-1 intact cells using […] as substrate after 2 hrs by luciferase based assay. Format: cell-based.

Data set [7] concerns the target T5, Proteasome subunit beta type-8 (Homo sapiens). As to the kind of experiment: Inhibition of 26S immunoproteasome beta 5 chymotrypsin-like activity in human HeLa intact cells using […] as substrate after 2 hrs by luciferase based assay. Format: cell-based.
Data set [8] concerns PBMC. As to the kind of experiment: Inhibition of LPS-induced IL-6 secretion in human PBMC at 10 uM preincubated for 1 hr followed by LPS addition and measured after 24 hrs by cytometric bead array-based FACS analysis. Format: functional, cell-based.
For data set [9], the system named is PBMC. As to the kind of experiment: Inhibition of LPS-induced IL-10 secretion in human PBMC at 10 uM preincubated for 1 hr followed by LPS addition and measured after 24 hrs by cytometric bead array-based FACS analysis. Format: functional, cell-based. (Flow cytometry measures light scatter and fluorescence of single cells or particles in a stream.)
In data set [10] the test system is PBMC. As to the kind of experiment: Inhibition of LPS-induced IL-1beta production in human PBMC at 10 uM preincubated for 1 hr followed by LPS addition and measured after 24 hrs by cytometric bead array-based FACS analysis. Format: functional, cell-based.
For data set [11], the system named is PBMC. As to the kind of experiment: Inhibition of LPS-induced IL-8 production in human PBMC at 10 uM preincubated for 1 hr followed by LPS addition and measured after 24 hrs by cytometric bead array-based FACS analysis. Format: functional, cell-based.
Data set [12] deals with PBMC. As to the kind of experiment: Inhibition of LPS-induced IL-12p70 production in human PBMC at 10 uM preincubated for 1 hr followed by LPS addition and measured after 24 hrs by cytometric bead array-based FACS analysis. Format: functional, cell-based.
Data set [13] concerns PBMC. As to the kind of experiment: Inhibition of LPS-induced TNFalpha production in human PBMC at 10 uM preincubated for 1 hr followed by LPS addition and measured after 24 hrs by cytometric bead array-based FACS analysis. Format: functional, cell-based.
Data set [14] addresses T5, Proteasome subunit beta type-8 (Homo sapiens). As to the kind of experiment: Time-dependent inhibition of human immunoproteasome beta 5i subunit assessed as increase in IC50 value using Suc-LLVY-AMC as substrate co-incubated with substrate without preincubation by fluorescence based analysis relative to 30 mins preincubated compound-treated control. An outline of the steps:
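IC50 against immunoproteasome beta5i (Suc-LLVY-AMC) determined without pre-incubating compound with enzyme before substrate addition, compared against pre-incubated assay.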

Data set [15] shares this target. As to the kind of experiment: Inhibition of 20S immunoproteasome beta 5 chymotrypsin-like activity in human HeLa cell lysates using Suc-LLVY-AMC as substrate preincubated for 30 mins followed by substrate addition and measured for 90 mins by fluorescence based assay. Format: subcellular. Conditions: Lysate. An outline of the steps: as §2
Data set [16] deals with T6, Proteasome subunit beta type-10 (Homo sapiens, UniProt P40306).
T6 sequence (P40306 whole entry): T2 sequence (whole entry)
Put plainly: Inhibition of human immunoproteasome beta 2i subunit using Boc-LRR-AMC as substrate preincubated for 30 mins followed by substrate addition measured for 120 mins by fluorescence based assay.

Data set [17] concerns the target T7, Proteasome subunit beta type-9 (Homo sapiens, UniProt P28065).
T7 sequence (P28065 whole entry): T3 sequence (whole entry)
Put plainly: Inhibition of human immunoproteasome beta 1i subunit using Ac-PAL-AMC as substrate preincubated for 30 mins followed by substrate addition measured for 120 mins by fluorescence based assay.

The target in data set [18] is T4, Proteasome Macropain subunit MB1. As to the kind of experiment: Inhibition of human constitutive proteasome beta 5 subunit using Suc-LLVY-AMC as substrate preincubated for 30 mins followed by substrate addition measured for 120 mins by fluorescence based assay.
The target in data set [19] is T5, Proteasome subunit beta type-8 (Homo sapiens). As to the kind of experiment: Inhibition of human immunoproteasome beta 5i subunit using Suc-LLVY-AMC as substrate assessed as residual activity at 10 uM preincubated for 30 mins followed by substrate addition measured for 120 mins by fluorescence based assay relative to control. An outline of the steps: as §1

The source of these data is ChEMBL document CHEMBL4334435, “A focused structure-activity relationship study of psoralen-based immunoproteasome inhibitors” (Medchemcomm, 2019).

Each structure is given as a SMILES string. Calls of active or inactive are those of the source. No cut-off for these calls is given here.

As a reminder, the IC50 is the concentration that gives 50% inhibition. Low readings indicate higher potency, high ones lower potency. As to `CCc1ccc(-c2coc3cc4oc(=O)c(-c5nsc(=O)o5)c(C)c4cc23)cc1`, the IC50 was 174 nM in data set [1]; 1530 nM in data set [5]; “Nd(Insoluble)” in data set [16]; “Nd(Insoluble)” in [17]; “Nd(Insoluble)” in data set [18]. Also, the inhibition result (in data set [2]; in [3]; in [6]; in [7]; in the data set with PBMC [10]; in the data set on PBMC [11]) was “inactive” in each case. For the same compound, the inhibition entry in the data set on PBMC [12] and with PBMC [13] was “inactive” in each case. Also, the “inhibition (INH)” value in data set [4] is “Not Active”. For the same compound, the inhibition result (in the data set with PBMC [8]; in the data set on PBMC [9]; in [14]; in [15]) was “Active” throughout.

Consider `COc1ccccc1-c1coc2cc3oc(=O)c(-c4nsc(=O)o4)c(C)c3cc12`, for which the IC50 in data set [1] is 227 nM; in data set [16], “Nd(Insoluble)”; in data set [17], “Nd(Insoluble)”; in [18], “Nd(Insoluble)”. The inhibition result in data set [2] and in data set [3] was “inactive” each time. Moreover, the “inhibition (INH)” value in [4] is on record as “Not Active”.

Consider `Cc1c(-c2nsc(=O)o2)c(=O)oc2cc3occ(C4CCCC4)c3cc12`, for which the half-inhibitory concentration (IC50) in data set [1] was 264 nM; in data set [16] it was “Nd(Insoluble)”; in data set [17] it was “Nd(Insoluble)”; in [18], “Nd(Insoluble)”. The inhibition entry in data set [2] and in [3] was “inactive” in each case. The “inhibition (INH)” value in data set [4] is “Not Active”.

On to `Cc1c(CC(=O)N(C)CC#N)c(=O)oc2cc3occ(C4CCCCC4)c3cc12`, for which the Activity in data set [19] worked out at 101%.

Take `Cc1c(CC(=O)NCC#N)c(=O)oc2cc3occ(C4CCCCC4)c3cc12`: the Activity in [19] worked out at 99%.

For `Cc1c(-c2nsc(=O)o2)c(=O)oc2cc3occ(-c4ccc(F)cc4)c3cc12`, the IC50 in [1] was 200 nM; in data set [16], “Nd(Insoluble)”; in data set [17], “Nd(Insoluble)”; in [18], “Nd(Insoluble)”. The inhibition entry in [2] and in data set [3] was “inactive” throughout. In data set [4], the “inhibition (INH)” value is on record as “Not Active”.

On to `Cc1c(CC(=O)ON2C(=O)CCC2=O)c(=O)oc2cc3occ(C4CCCCC4)c3cc12`, for which the Activity in [19] is 62%.

Regarding `COc1cccc(-c2coc3cc4oc(=O)c(-c5nsc(=O)o5)c(C)c4cc23)c1`, the IC50 is 226 nM in [1], “Nd(Insoluble)” in [16], “Nd(Insoluble)” in data set [17] and “Nd(Insoluble)” in data set [18]. Besides, the inhibition result in [2] and in data set [3] was “inactive” in each case. Further, in data set [4], the “inhibition (INH)” value is given as “Not Active”.

In the case of `Cc1c(-c2nsc(=O)o2)c(=O)oc2cc3occ(-c4ccc(Br)cc4)c3cc12`, the half-maximal inhibitory concentration (IC50) in data set [1] was 351 nM; in data set [16] it was “Nd(Insoluble)”; in data set [17], “Nd(Insoluble)”; in [18], “Nd(Insoluble)”. Further, the inhibition result in [2] and in [3] was “inactive” throughout. Further, the “inhibition (INH)” value in data set [4] is reported as “Not Active”.

For `Cc1c(CCC(=O)N(C)CC#N)c(=O)oc2cc3occ(C4CCCCC4)c3cc12`, in data set [19], the Activity was determined as 111%.

In the case of `Cc1c(-c2nsc(=O)o2)c(=O)oc2cc3occ(C4CCC4)c3cc12`, the IC50 in data set [1] is 433 nM; in data set [16] it was “Nd(Insoluble)”; in data set [17] it was “Nd(Insoluble)”; in [18], “Nd(Insoluble)”. Also, the inhibition result in [2] and in data set [3] was “inactive” throughout. For the same compound, in data set [4], the “inhibition (INH)” value is on record as “Not Active”.

`Cc1c(CCC(=O)NCC#N)c(=O)oc2cc3occ(C4CCCCC4)c3cc12`: in data set [19], the Activity came out at 102%.

For the compound `Cc1cccc(-c2coc3cc4oc(=O)c(-c5nsc(=O)o5)c(C)c4cc23)c1`, the IC50 was 365 nM in [1], “Nd(Insoluble)” in data set [16], “Nd(Insoluble)” in data set [17] and “Nd(Insoluble)” in data set [18]. Moreover, the inhibition entry in [2] and in data set [3] was “inactive” in each case. In [4], the “inhibition (INH)” value is “Not Active”.

For the compound `Cc1c(-c2nsc(=O)o2)c(=O)oc2cc3occ(-c4cccs4)c3cc12`, the IC50 was 141 nM in data set [1], “Nd(Insoluble)” in data set [16], “Nd(Insoluble)” in data set [17] and “Nd(Insoluble)” in [18]. Besides, the inhibition entry in [2] and in data set [3] was “inactive” throughout. Further, the “inhibition (INH)” value in data set [4] is listed as “Not Active”. The inhibition entry in data set [14] is “Active”.

`Cc1c(CCC(=O)ON2C(=O)CCC2=O)c(=O)oc2cc3occ(C4CCCCC4)c3cc12` displayed a half-maximal inhibitory concentration (IC50) in data set [1] of 1830 nM.
